Measurements: ChEMBL document CHEMBL4038284, “Synthesis of novel quinoline-based 4,5-dihydro-1H-pyrazoles as potential anticancer, antifungal, antibacterial and antiprotozoal agents” (Eur J Med Chem, 2017)
In brackets after ≈: the same amount, converted by molar mass. Activity calls are given as the source filed them. The calls are words filed in the database; no cut-off is given here.

Columns and labels:
NCI-H23 = assay: Growth inhibition of human NCI-H23 cells at 10 uM incubated for 48 hrs by sulforhodamine B assay; type: functional, cell-based
In short: (§1)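 NCI 60-line panel, single 10 μM dose. Cells were grown in RPMI-1640 with 5% FBS and 2 mM L-glutamine and pre-incubated 24 h before compound addition (DMSO stock). Exposure was 48 h at 37 °C, 5% CO2. Cells were fixed with cold TCA (10% final), stained with 0.4% SRB, bound dye dissolved in 10 mM Tris base, A515 read. Growth was taken relative to time-zero and untreated control plates.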

Malme-3M = assay: Growth inhibition of human MALME-3M cells at 10 uM incubated for 48 hrs by sulforhodamine B assay; type: functional, cell-based; in short: as §1
Cryptococcus neoformans [1] = assay: Growth inhibition of Cryptococcus neoformans ATCC 32264 at 62.5 ug/ml incubated for 48 hrs under dark condition by broth microdilution method relative to control; type: functional; conditions: ATCC 32264, 48 h, read-out: GI
In short: (§2)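 CLSI M27-A3 broth microdilution in RPMI-1640, DMSO ≤1%. Inoculum 1-5 × 10^3 CFU/mL. Incubated 48 h at 30 °C, dark. % inhibition = 100 − (OD405 test − sterility control)/(OD405 growth control − sterility control), with growth and sterility control wells. Triplicate.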

T47D = assay: Growth inhibition of human T47D cells at 10 uM incubated for 48 hrs by sulforhodamine B assay; type: functional, cell-based
In short: (§3)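 NCI-60 single-dose screen at 10 µM for 48 h. Cells were grown in RPMI-1640 with 5% FBS and 2 mM L-glutamine and preincubated 24 h before compound. Time-zero plates were TCA-fixed at compound addition. After exposure, cells were TCA-fixed, stained with SRB and read at 515 nm. Percentage growth was calculated against time-zero and untreated-control absorbances.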

Candida albicans [2] = assay: Antifungal activity against Candida albicans ATCC 10231 incubated for 48 hrs under dark condition by broth microdilution method; type: functional; conditions: ATCC 10231, 48 h
In short: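 CLSI M27-A3 broth microdilution in RPMI-1640, DMSO ≤1%, compounds at 250-0.98 µg/mL final. Inoculum 1-5 × 10^3 CFU/mL. Incubated 48 h at 30 °C in a moist dark chamber, read at OD405. MIC80 and MIC50 taken from % inhibition dose-response curves (mean ± SEM, triplicate). Amphotericin B was the positive control.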

RXF 393 = assay: Growth inhibition of human RXF393 cells at 10 uM incubated for 48 hrs by sulforhodamine B assay; type: functional, cell-based; in short: as §1
IGROV-1 = assay: Growth inhibition of human IGROV1 cells at 10 uM incubated for 48 hrs by sulforhodamine B assay; type: functional, cell-based; in short: as §1
RPMI-8226 = assay: Growth inhibition of human RPMI8226 cells at 10 uM incubated for 48 hrs by sulforhodamine B assay; type: functional, cell-based; in short: as §1
NCI/ADR-RES = assay: Growth inhibition of human NCI/ADR-RES cells at 10 uM incubated for 48 hrs by sulforhodamine B assay; type: functional, cell-based; in short: as §1
SNB-19 = assay: Growth inhibition of human SNB19 cells at 10 uM incubated for 48 hrs by sulforhodamine B assay; type: functional, cell-based; in short: as §3
Staphylococcus aureus = assay: Antibacterial activity against vancomycin-intermediate Staphylococcus aureus after 24 hrs by resazurin dye based microdilution assay; type: functional
In short: (§4)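 MIC taken as the lowest concentration giving visible inhibition and/or by resazurin (1 mg/mL). Gentamicin was the control. Run in duplicate, repeated at least three times.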

Candida albicans [3] = assay: Growth inhibition of Candida albicans ATCC 10231 at 7.8 ug/ml incubated for 48 hrs under dark condition by broth microdilution method relative to control; type: functional; conditions: ATCC 10231, 48 h, read-out: GI; in short: as §2
HCT-116 = assay: Growth inhibition of human HCT116 cells at 10 uM incubated for 48 hrs by sulforhodamine B assay; type: functional, cell-based
In short: (§5)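 NCI 60-cell-line screen at a single 10 µM dose. Cells in RPMI-1640 with 5% FBS and 2 mM L-glutamine, pre-incubated 24 h, then treated for 48 h at 37 °C. TCA fixation, sulforhodamine B staining, absorbance at 515 nm. Percentage growth calculated against time-zero and untreated controls.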

A549 = assay: Growth inhibition of human A549/ATCC cells at 10 uM incubated for 48 hrs by sulforhodamine B assay; type: functional, cell-based; in short: as §5
K562 = assay: Growth inhibition of human K562 cells at 10 uM incubated for 48 hrs by sulforhodamine B assay; type: functional, cell-based; in short: as §1
SR = assay: Growth inhibition of human SR cells at 10 uM incubated for 48 hrs by sulforhodamine B assay; type: functional, cell-based; in short: as §3
Hs-578T = assay: Growth inhibition of human Hs578T cells at 10 uM incubated for 48 hrs by sulforhodamine B assay; type: functional, cell-based; in short: as §1
MDA-MB-231 = assay: Growth inhibition of human MDA-MB-231 cells at 10 uM incubated for 48 hrs by sulforhodamine B assay; type: functional, cell-based; in short: as §1
Klebsiella pneumoniae = assay: Antibacterial activity against carbapenemase positive Klebsiella pneumoniae BAA 1705 after 24 hrs by resazurin dye based microdilution assay; type: functional; conditions: BAA 1705, 24 h; in short: as §4
TK-10 = assay: Growth inhibition of human TK10 cells at 10 uM incubated for 48 hrs by sulforhodamine B assay; type: functional, cell-based; in short: as §3
HL-60(TB) = assay: Growth inhibition of human HL-60(TB) cells at 10 uM incubated for 48 hrs by sulforhodamine B assay; type: functional, cell-based
In short: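 NCI 60-line single-dose screen at 10 μM, 48 h. Cells in RPMI-1640 with 5% FBS and 2 mM L-glutamine at 37 °C, 5% CO2. Growth measured by TCA fixation and SRB staining (515 nm), relative to time-zero and untreated control wells.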

SF-295 = assay: Growth inhibition of human SF295 cells at 10 uM incubated for 48 hrs by sulforhodamine B assay; type: functional, cell-based; in short: as §1
Candida albicans [4] = assay: Growth inhibition of Candida albicans ATCC 10231 at 3.4 ug/ml incubated for 48 hrs under dark condition by broth microdilution method relative to control; type: functional; conditions: ATCC 10231, 48 h, read-out: GI
KM12 = assay: Growth inhibition of human KM12 cells at 10 uM incubated for 48 hrs by sulforhodamine B assay; type: functional, cell-based; in short: as §1
NCI-H460 = assay: Growth inhibition of human NCI-H460 cells at 10 uM incubated for 48 hrs by sulforhodamine B assay; type: functional, cell-based; in short: as §1
Cryptococcus neoformans [5] = assay: Growth inhibition of Cryptococcus neoformans ATCC 32264 at 3.4 ug/ml incubated for 48 hrs under dark condition by broth microdilution method relative to control; type: functional; conditions: ATCC 32264, 48 h, read-out: GI
Candida albicans [6] = assay: Growth inhibition of Candida albicans ATCC 10231 at 15.62 ug/ml incubated for 48 hrs under dark condition by broth microdilution method relative to control; type: functional; conditions: ATCC 10231, 48 h, read-out: GI; in short: as §2
MCF7 = assay: Growth inhibition of human MCF7 cells at 10 uM incubated for 48 hrs by sulforhodamine B assay; type: functional, cell-based; in short: as §1

SMILES | growth inhibition (GI) (NCI-H23) | growth inhibition (GI) (Malme-3M) | inhibition of growth at 62.5 µg/mL (Cryptococcus neoformans [1]) [%] | growth inhibition (GI) (T47D) | MIC50 (Candida albicans [2]) [µg/mL] | MIC80 (Candida albicans [2]) [µg/mL] | growth inhibition (GI) (RXF 393) | growth inhibition (GI) (IGROV-1) | growth inhibition (GI) (RPMI-8226) | growth inhibition (GI) (NCI/ADR-RES) | growth inhibition (GI) (SNB-19) | MIC (Staphylococcus aureus) [µg/mL] | inhibition of growth at 7.8 µg/mL (Candida albicans [3]) [%] | growth inhibition (GI) (HCT-116) | growth inhibition (GI) (A549) | growth inhibition (GI) (K562) | MIC (Klebsiella pneumoniae) [µg/mL] | inhibition of growth at 3.4 µg/mL (Candida albicans [4]) [%] | inhibition of growth at 3.4 µg/mL (Cryptococcus neoformans [5]) [%] | inhibition of growth at 15.62 µg/mL (Candida albicans [6]) [%] | also measured
COc1cc(C(=O)/C=C/c2cccc(Nc3ccnc4cc(Cl)ccc34)c2)cc(OC)c1OC | Active | Active | 6.09 | Active | ≥ 250 | ≥ 250 | Active | Active | Active | Active | Active | > 1000 | 2.51 | Active | Active | Active | > 1000 | 1.24 | 0 | 4.77 | growth inhibition (GI) (SR): Active; growth inhibition (GI) (Hs-578T): Active; growth inhibition (GI) (MDA-MB-231): Active; growth inhibition (GI) (TK-10): Active; growth inhibition (GI) (HL-60(TB)): Active; growth inhibition (GI) (SF-295): Active; growth inhibition (GI) (KM12): Active; growth inhibition (GI) (NCI-H460): Active; growth inhibition (GI) (MCF7): Active
COc1ccc(C2=NN(C=O)C(c3cccc(Nc4ccnc5cc(Cl)ccc45)c3)C2)cc1 (configuration not stated) | Active | Active | 43.5 | Active | ≥ 250 | ≥ 250 | Active | Active | Active | Active | Active | > 1000 | 7.43 | Active | Active | Active | > 1000 | 3.51 | 4.06 | 12.9 | growth inhibition (GI) (SR): Active; growth inhibition (GI) (Hs-578T): Active; growth inhibition (GI) (MDA-MB-231): Active; growth inhibition (GI) (TK-10): Active; growth inhibition (GI) (HL-60(TB)): Active; growth inhibition (GI) (SF-295): Active; growth inhibition (GI) (KM12): Active; growth inhibition (GI) (NCI-H460): Active; growth inhibition (GI) (MCF7): Active
O=Cc1cccc(Nc2ccnc3cc(Cl)ccc23)c1 |  |  | 19.6 |  | 250 (≈ 884 µM) | ≥ 250 |  |  |  |  |  | 125 (≈ 442 µM) | 1.48 |  |  |  | 250 (≈ 884 µM) | 1.33 | 5.03 | 10.8 | 
